47 compounds from ChEMBL document CHEMBL4342523, “Discovery and Development of S6821 and S7958 as Potent TAS2R8 Antagonists” (J Med Chem, 2020) can be followed below.

In series [1] the target is T1, Taste receptor type 2 member 8 (Homo sapiens, UniProt Q9NYW2).
T1 sequence (Q9NYW2 whole entry): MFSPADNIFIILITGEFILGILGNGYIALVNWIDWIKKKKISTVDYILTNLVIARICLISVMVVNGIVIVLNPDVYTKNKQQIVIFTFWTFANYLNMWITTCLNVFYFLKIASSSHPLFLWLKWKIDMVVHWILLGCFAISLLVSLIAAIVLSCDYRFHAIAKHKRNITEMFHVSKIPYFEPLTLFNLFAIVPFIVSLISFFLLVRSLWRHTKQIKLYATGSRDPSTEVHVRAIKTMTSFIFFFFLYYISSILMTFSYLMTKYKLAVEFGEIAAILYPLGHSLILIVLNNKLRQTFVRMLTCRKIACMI
Kind of series: Antagonist activity at recombinant human TAS2R8 stably expressed in cells co-expressing Galpha16gust44 assessed as inhibition of andrographolide-induced intracellular calcium level measured for 100 secs by fluo-4 dye based FLIPR assay. The series is classed as functional, cell-based. A digest of the protocol: (§1)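 Recombinant cells stably expressing G16t44 chimera and TAS2R8 (clones isolated by limiting dilution), plated 24 h before assay; loaded with fluo-4 in PBS 60 min, washed, rested 15 min in dark at RT. Andrographolide agonist at its EC80, premixed with antagonist and added together; final DMSO 0.5%. Baseline read 10 s, then fluorescence followed 100 s on FLIPR.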

A short description of series [2]: Solubility of the compound in pH 7.1 buffer measured after 24 hrs. The series is classed as physicochemical.
Series [3] is described as follows: Ratio of solubility of the compound in pH 7.1 buffer measured after 24 hrs to IC50 for antagonist activity at recombinant human TAS2R8 expressed in cells co-expressing Galpha16gust44 assessed as inhibition of andrographolide-induced intracellular calcium level. The series is classed as cell-based. (Calcium flux is commonly read through the fluorescence of an indicator in the cells.)

Series [4] is described as follows: Stability of the compound in pH 2.8 buffer assessed as parent compound remaining measured after 24 hrs at 100 degC. Format: physicochemical. Conditions: read-out: Stability.
Series [5] is described as follows: Stability of the compound in pH 7.1 buffer assessed as parent compound remaining measured after 24 hrs at 100 degC. Format: physicochemical. Conditions: read-out: Stability.
In series [6] the target is T2, Taste receptor type 2 member 8 (Homo sapiens) (UniProt Q9NYW2).
T2 sequence (whole entry): T1 sequence (Q9NYW2 whole entry)
Put plainly: Antagonist activity at recombinant human TAS2R8 stably expressed in cells co-expressing Galpha16gust44 assessed as inhibition of andrographolide-induced intracellular calcium level at 10 uM measured for 100 secs by fluo-4 dye based FLIPR assay relative to control. Format: functional, cell-based. In outline: as §1

Series [7] in a line: Drug metabolism in pH <6.5 buffer assessed as S6821 formation measured under room temperature.

pIC50: −log10 of the molar value. Values after ≈ are worked out from the molar mass of the structure shown.

Broadly, the pIC50 is the negative decadic logarithm of the IC50, by convention in mol/L. With `Cc1noc(C)c1Cn1cc(N2Cc3ccccc3C2=O)cn1`, the pIC50 in series [1] was 5.05.

`Cc1noc(C)c1CN1CC(=O)N(c2cnn(Cc3c(C)noc3C)c2)C1=O`: the pIC50 in series [1] is 6.40.

Regarding `Cc1noc(C)c1Cn1cc(NC(=O)c2ccccn2)cn1`, the negative logarithm of the IC50 (pIC50) in series [1] is 5.64.

For the compound `Cc1noc(C)c1Cn1cc(NC(=O)c2ccc(O)cc2)cn1`, the negative logarithm of the IC50 (pIC50) in series [1] was 6.30.

For the compound `Cc1noc(C)c1Cn1cc(NC(=O)CCc2ccccc2)cn1`, the pIC50 in series [1] is 6.40.

A word on the solubility: it is the dissolved amount per volume that the medium holds. Low readings indicate a poorly soluble substance, high ones a readily soluble substance. With `Cc1noc(C)c1Cn1cc(N2C(=O)[C@H](C)N(Cc3cccc(O)c3)C2=O)cn1`, the concentration in solution in series [2] (solubility at 24 h) came to 60 µM (≈ 23.7 µg/mL). Moreover, the Ratio in series [3] came out at 3750. In addition, the remaining at 24 h was over 99% in series [4] and 92% in series [5].

Turning to `Cc1noc(C)c1Cn1cc(N2C(=O)CN(CC3CCCCC3)C2=O)cn1`, the pIC50 in series [1] is 6.52.

`Cc1noc(C)c1Cn1cc(N2C(=O)c3ccccc3C2=O)cn1`: the pIC50 in series [1] was 6.70. This compound also had a solubility at 24 h in series [2] of 12 µM (≈ 3.87 µg/mL). The remaining at 24 h in series [4] amounted to 3%; in series [5], 5%.

In the case of `COc1cccc(C(=O)Nc2cnn(Cc3c(C)noc3C)c2)n1`, the negative logarithm of the IC50 (pIC50) in series [1] was 6.15.

With `Cc1noc(C)c1Cn1cc(N2C(=O)CN(CC3CCCO3)C2=O)cn1` (stereo not drawn), in series [1], the pIC50 is 6.00.

For the compound `Cc1noc(C)c1Cn1cc(NC(=O)c2ccccc2)cn1`, the pIC50 in series [1] is 5.70 to 5.77.

As for `COc1cncc(C(=O)Nc2cnn(Cc3c(C)noc3C)c2)c1`, in series [1], the pIC50 was 6.10.

In the case of `COc1cccc(C(=O)Nc2cnn(Cc3c(C)noc3C)c2)c1`, in series [1], the pIC50 is 6.15.

As for `Cc1noc(C)c1Cn1cc(N2CCN(Cc3ccccc3)C2=O)cn1`, the pIC50 in series [1] was 6.00.

For `Cc1noc(C)c1Cn1cc(N2C(=O)N(Cc3cccc(O)c3)C3(CCC3)C2=O)cn1`, the pIC50 in series [1] was 7.40. Further, the concentration in solution in series [2] (solubility at 24 h) came to 3 µM (≈ 1.26 µg/mL). Besides, the Ratio in series [3] is 77. The remaining at 24 h was 97% in series [4] and 98% in series [5].

As to `Cc1noc(C)c1Cn1cc(N2C(=O)CNC2=O)cn1`, the pIC50 in series [1] was 6.05.

As for `CNC(=O)c1cccc(CN2CC(=O)N(c3cnn(Cc4c(C)noc4C)c3)C2=O)c1`, the pIC50 in series [1] is 7.00.

One may read the inhibition as the drop in the measured response relative to a control, in per cent. For the compound `CCSc1ncccc1C(=O)Nc1cnn(Cc2c(C)noc2C)c1`, the inhibition in series [6] turned out to be 50%. The pIC50 in series [1] is 5.64.

Regarding `COc1ccc(OC)c(C(=O)Nc2cnn(Cc3c(C)noc3C)c2)c1`, the pIC50 in series [1] is 6.52.

Consider `Cc1noc(C)c1Cn1cc(N2C(=O)CN(Cc3ccccc3F)C2=O)cn1`, for which the pIC50 in series [1] is 7.00. For the same compound, the concentration in solution in series [2] (solubility at 24 h) was 51 µM (≈ 19.6 µg/mL). The Ratio in series [3] came out at 600.

Take `COc1ncccc1C(=O)Nc1cnn(Cc2c(C)noc2C)c1`: the pIC50 in series [1] is 5.96.

`Cc1noc(C)c1Cn1cc(NC(=O)c2cccc(O)c2)cn1`: in series [1], the pIC50 was 6.40.

For the compound `COc1ccccc1C(=O)Nc1cnn(Cc2c(C)noc2C)c1`, the pIC50 in series [1] is 5.72.

Regarding `Cc1cc(CN2CC(=O)N(c3cnn(Cc4c(C)noc4C)c3)C2=O)n(C)n1`, the pIC50 in series [1] is 6.70.

On to `Cc1noc(C)c1Cn1cc(N2C(=O)CN(Cc3ccccc3O)C2=O)cn1`, for which the pIC50 in series [1] is 7.00.

Take `Cc1noc(C)c1Cn1cc(NC(=O)N(CC(=O)O)Cc2cccc(O)c2)cn1`: the Drug metabolism entry in series [7] is reported as “Metabolite detected”.

In turn, `Cc1noc(C)c1Cn1cc(N2C(=O)[C@@H](C)N(Cc3cccc(O)c3)C2=O)cn1` gave a solubility at 24 h in series [2] of 61 µM (≈ 24.1 µg/mL). Besides, the Ratio in series [3] was 3390. Also, the remaining at 24 h in series [4] is over 99%; in series [5], 92%.

In series [2], `Cc1noc(C)c1Cn1cc(N2C(=O)N(Cc3cccc(O)c3)C3(CC3)C2=O)cn1` registered a solubility at 24 h of 31 µM (≈ 12.6 µg/mL). In series [3], the Ratio was found to be 1550. Further, the values for the remaining at 24 h in series [4] and in series [5] were over 99% and 96%, respectively.

For the compound `Cc1noc(C)c1Cn1cc(N2C(=O)CN(Cc3ccccn3)C2=O)cn1`, the pIC50 in series [1] is 6.00.

In the case of `COc1ccc(C(=O)Nc2cnn(Cc3c(C)noc3C)c2)cc1`, the pIC50 in series [1] was 6.15.

For `Cc1noc(C)c1Cn1cc(N2C(=O)CN(Cc3cccc(C(=O)O)c3)C2=O)cn1`, the pIC50 in series [1] is 5.70.

On to `Cc1noc(C)c1Cn1cc(NS(=O)(=O)c2ccccc2)cn1`, for which, in series [1], the pIC50 is 5.40.

As to `Cc1noc(C)c1Cn1cc(NC(=O)Nc2ccccc2)cn1`, the pIC50 in series [1] is 5.70.

As for `Cc1noc(C)c1Cn1cc(NC(=O)c2ccc3[nH]ccc3c2)cn1`, in series [1], the pIC50 was 6.52.

With `Cc1noc(C)c1Cn1cc(N2C(=O)C(=O)N(Cc3ccccc3)C2=O)cn1`, the pIC50 in series [1] is 5.70.

Take `Cc1noc(C)c1Cn1cc(NC(=O)c2ccccc2O)cn1`: in series [1], the pIC50 is 6.00.

As to `Cc1noc(C)c1Cn1cc(NC(=O)CCCc2ccccc2)cn1`, the pIC50 in series [1] was 6.10.

For the compound `COc1ccc(C(=O)Nc2cnn(Cc3c(C)noc3C)c2)cc1OC`, in series [1], the pIC50 is 6.00.

In series [2], `Cc1noc(C)c1Cn1cc(N2C(=O)[C@H](CO)N(Cc3cccc(O)c3)C2=O)cn1` registered a solubility at 24 h of 2480 µM (≈ 1020 µg/mL). Also, the Ratio in series [3] was found to be 57600. Besides, the remaining at 24 h in series [4] amounted to 53%; in series [5] it was 2%.

In the case of `COc1ccccc1CN1CC(=O)N(c2cnn(Cc3c(C)noc3C)c2)C1=O`, the pIC50 in series [1] is 7.00. Besides, the solubility at 24 h in series [2] was determined as 16 µM (≈ 6.33 µg/mL). Also, the Ratio in series [3] was determined as 267.

In the case of `Cc1noc(C)c1Cn1cc(NC(=O)Cc2ccccc2)cn1`, in series [1], the pIC50 is 6.10.

Regarding `Cc1noc(C)c1Cn1cc(N2C(=O)CN(Cc3ccccc3)C2=O)cn1`, the pIC50 in series [1] is 6.70. Also, in series [2], the concentration in solution (solubility at 24 h) was 70 µM (≈ 25.6 µg/mL). Further, the remaining at 24 h was over 99% in series [4] and 60% in series [5].

Regarding `Cc1noc(C)c1Cn1cc(N2C(=O)CN(Cc3ccc(O)cc3)C2=O)cn1`, in series [1], the pIC50 was 7.40.

As to `Cc1noc(C)c1Cn1cc(N2C(=O)N(Cc3cccc(O)c3)C(C)(CO)C2=O)cn1` (stereo not drawn), the pIC50 in series [1] is 7.00. Further, the concentration in solution in series [2] (solubility at 24 h) came to 356 µM (≈ 151 µg/mL). Besides, the Ratio in series [3] was 2660. Besides, the remaining at 24 h in series [4] was over 99%; in series [5] it was 43%.

In the case of `Cc1noc(C)c1Cn1cc(NC(=O)NCc2ccccc2)cn1`, the pIC50 in series [1] is 6.00.

Regarding `COC(=O)c1cccc(CN2CC(=O)N(c3cnn(Cc4c(C)noc4C)c3)C2=O)c1`, the pIC50 in series [1] was 7.00.

Turning to `Cc1noc(C)c1Cn1cc(NC(=O)c2ccc3ocnc3c2)cn1`, the pIC50 in series [1] is 5.52.
